The source made the active and inactive calls. No cut-off for these calls is given here.
Assays:
[1] = tested on: NCI-H460; assay: Induction of apoptosis in human H460 cells assessed as late apoptotic cells at 50 uM after 48 hrs using annexin V staining by FACS; format: functional
In short: (§1)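 H 460 cells seeded at 2 × 10⁵/well and exposed for 48 h (5, 10 or 50 µM) against a vehicle control. Floating and attached cells were pooled and washed in binding buffer (10 mM HEPES, 140 mM NaCl, 2.5 mM CaCl2, pH 7.4). They were stained 20 min with annexin V Alexa Fluor 488 and 1 µg/mL 7-AAD, then read by flow cytometry. Quadrants: viable, early apoptotic, late apoptotic.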

[2] = tested on: NCI-H460; assay: Cell cycle arrest in human H460 cells assessed as reduction of percentage of cells in S phase at 50 uM after 24 hrs using propidium iodide staining by FACS; format: functional, cell-based
In short: (§2)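 H 460 cells seeded at 2 × 10⁵/well and treated after overnight incubation with 5, 10 or 50 µM for 24 or 48 h. Attached and floating cells were pooled, fixed in 70% ethanol, treated with 0.2 µg/µL RNase A (37 °C, 15 min) and stained with 50 µg/mL propidium iodide. Flow cytometry counted 20000 events, in duplicate across two independent experiments.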

[3] = tested on: NCI-H460; assay: Induction of apoptosis in human H460 cells assessed as viable cells after 48 hrs using annexin V staining by FACS; format: functional, cell-based; in short: as §1
[4] = tested on: NCI-H460; assay: Antiproliferative activity against human H460 cells after 72 hrs by MTT assay; format: functional, cell-based; details: NCI-H460, 72 h
In short: (§3)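 Monolayers in DMEM with 10% FBS, 2 mM L-glutamine, penicillin/streptomycin, 37 °C, 5% CO2. Seeded at 3 × 10³ to 6 × 10³ cells/well on day 0. Agents added the next day in five 10-fold dilutions (10^-8–10^-4 mol/L), with a DMSO solvent control (max 0.25%). MTT read at 570 nm after 72 h. Quadruplicate points, three experiments. IC50 is the concentration giving 50% growth inhibition.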

[5] = tested on: NCI-H460; assay: Induction of apoptosis in human H460 cells assessed as late apoptotic cells after 48 hrs using annexin V staining by FACS; format: functional, cell-based; in short: as §1
[6] = tested on: NCI-H460; assay: Induction of apoptosis in human H460 cells assessed as early apoptotic cells at 50 uM after 48 hrs using annexin V staining by FACS; format: functional; in short: as §1
[7] = tested on: NCI-H460; assay: Cell cycle arrest in human H460 cells assessed as reduction of percentage of cells in S phase at 50 uM after 48 hrs using propidium iodide staining by FACS; format: functional, cell-based; in short: as §2
[8] = tested on: NCI-H460; assay: Cell cycle arrest in human H460 cells assessed as induction of G1 phase delay at 50 uM after 48 hrs using propidium iodide staining by FACS; format: functional, cell-based; in short: as §2
[9] = tested on: MCF7; assay: Antiproliferative activity against human MCF7 cells after 72 hrs by MTT assay; format: functional, cell-based; details: MCF7, 72 h; in short: as §3
[10] = Antiproliferative activity against human WI38 cells after 72 hrs by MTT assay; format: cell-based; details: WI-38, 72 h; in short: as §3
[11] = tested on: SW-620; assay: Antiproliferative activity against human SW620 cells after 72 hrs by MTT assay; format: functional, cell-based; details: SW-620, 72 h; in short: as §3
[12] = tested on: MIA PaCa-2; assay: Antiproliferative activity against human MIAPaCa2 cells after 72 hrs by MTT assay; format: functional, cell-based; details: MIA PaCa-2, 72 h; in short: as §3
[13] = tested on: NCI-H460; assay: Induction of apoptosis in human H460 cells assessed as viable cells at 50 uM after 48 hrs using annexin V staining by FACS; format: functional; details: NCI-H460, 48 h, read-out: Activity; in short: as §1
[14] = tested on: NCI-H460; assay: Cell cycle arrest in human H460 cells assessed as increase in percentage of cells in G1 phase at 10 uM after 24 hrs using propidium iodide staining by FACS; format: functional, cell-based; in short: as §2
[15] = tested on: NCI-H460; assay: Cell cycle arrest in human H460 cells assessed as induction of G2 phase delay at 50 uM after 24 hrs using propidium iodide staining by FACS; format: functional, cell-based; in short: as §2
[16] = tested on: NCI-H460; assay: Cell cycle arrest in human H460 cells assessed as increase in percentage of cells in G1 phase at 10 uM after 48 hrs using propidium iodide staining by FACS; format: functional, cell-based; in short: as §2
[17] = tested on: NCI-H460; assay: Cell cycle arrest in human H460 cells assessed as induction of G1 phase delay at 50 uM after 24 hrs using propidium iodide staining by FACS; format: functional, cell-based; in short: as §2
[18] = tested on: NCI-H460; assay: Cell cycle arrest in human H460 cells assessed as reduction of percentage of cells in S phase at 5 to 50 uM after 24 hrs using propidium iodide staining by FACS; format: functional, cell-based; in short: as §2
[19] = tested on: NCI-H460; assay: Cell cycle arrest in human H460 cells assessed as reduction of percentage of cells in S phase at 5 to 50 uM after 48 hrs using propidium iodide staining by FACS; format: functional, cell-based; in short: as §2
[20] = tested on: HeLa; assay: Antiproliferative activity against human HeLa cells after 72 hrs by MTT assay; format: functional, cell-based; in short: as §3
[21] = tested on: NCI-H460; assay: Induction of apoptosis in human H460 cells assessed as early apoptotic cells after 48 hrs using annexin V staining by FACS; format: functional, cell-based; in short: as §1
[22] = tested on: NCI-H460; assay: Cell cycle arrest in human H460 cells assessed as induction of G2 phase delay at 50 uM after 48 hrs using propidium iodide staining by FACS; format: functional, cell-based; in short: as §2
[23] = tested on: NCI-H460; assay: Induction of apoptosis in human H460 cells assessed as late apoptotic cells at 10 uM after 48 hrs using annexin V staining by FACS; format: functional; in short: as §1
[24] = tested on: NCI-H460; assay: Induction of apoptosis in human H460 cells assessed as early apoptotic cells at 10 uM after 48 hrs using annexin V staining by FACS; format: functional; in short: as §1
[25] = tested on: NCI-H460; assay: Induction of apoptosis in human H460 cells assessed as viable cells at 10 uM after 48 hrs using annexin V staining by FACS; format: functional; details: NCI-H460, 48 h, read-out: Activity; in short: as §1
[26] = tested on: NCI-H460; assay: Cell cycle arrest in human H460 cells assessed as increase in percentage of cells in sub-G1 phase at 5 to 50 uM after 48 hrs using propidium iodide staining by FACS; format: functional, cell-based; in short: as §2
[27] = tested on: NCI-H460; assay: Cell cycle arrest in human H460 cells assessed as increase in percentage of cells in sub-G1 phase at 5 to 50 uM after 24 hrs using propidium iodide staining by FACS; format: functional, cell-based; in short: as §2
[28] = tested on: HEp-2; assay: Antiproliferative activity against human Hep2 cells after 72 hrs by MTT assay; format: functional, cell-based; details: HEp-2, 72 h; in short: as §3
[29] = tested on: NCI-H460; assay: Induction of apoptosis in human H460 cells assessed as late apoptotic cells at 5 uM after 48 hrs using annexin V staining by FACS; format: functional; in short: as §1
[30] = tested on: NCI-H460; assay: Induction of apoptosis in human H460 cells assessed as viable cells at 5 uM after 48 hrs using annexin V staining by FACS; format: functional; details: NCI-H460, 48 h, read-out: Activity; in short: as §1
[31] = tested on: NCI-H460; assay: Induction of apoptosis in human H460 cells assessed as complete cell death at 50 uM after 48 hrs; format: functional, cell-based
[32] = tested on: NCI-H460; assay: Induction of apoptosis in human H460 cells at 50 uM after 24 hrs; format: functional
[33] = tested on: NCI-H460; assay: Induction of apoptosis in human H460 cells assessed as early apoptotic cells at 5 uM after 48 hrs using annexin V staining by FACS; format: functional; in short: as §1

Row | Compound | IC50 [4] | IC50 [9] | IC50 [10] | IC50 [11] | IC50 [12] | IC50 [20] | IC50 [28] | also measured
1 | Cc1ccc(Nc2nc3ccc(C(=N)NC(C)C)cc3s2)nc1.Cl.Cl | 15 µM | 8 µM | 31 µM | 12 µM | 14 µM | 12 µM |  | Activity [1]: 2.39%; Activity [2]: Active; Activity [3]: Dose-dependent effect; Activity [5]: Dose-dependent effect; Activity [6]: 13.58%; Activity [7]: Active; Activity [8]: Active; viability at 50 µM [13]: 83.2%; Activity [14]: inactive; Activity [15]: Active; Activity [16]: inactive; Activity [17]: Active; Activity [18]: Active; Activity [19]: Active; Activity [21]: Dose-dependent effect; Activity [22]: Active
2 | Cc1cccnc1Nc1nc2ccc(C3=NCCN3)cc2s1 | 2 µM | 2 µM |  | 2 µM | 3 µM | 3 µM |  | 
3 | Cc1cccc(Nc2nc3ccc(C4=NCCN4)cc3s2)n1.Cl.Cl | 2 µM | 2 µM | 2 µM | 2 µM | 2 µM | 2 µM |  | Activity [23]: 5.58%; Activity [3]: Dose-dependent effect; Activity [5]: Dose-dependent effect; Activity [24]: 24.05%; viability at 10 µM [25]: 67.7%; Activity [26]: Active; Activity [18]: Active; Activity [19]: Active; Activity [27]: Active; Activity [21]: Dose-dependent effect
4 | Cc1ccnc(Nc2nc3ccc(C#N)cc3s2)c1 |  | > 10 µM | ≥ 10 µM | 4 µM | 4 µM | 3 µM | 7 µM | 
5 | Cc1cccnc1Nc1nc2ccc(C#N)cc2s1 |  | > 10 µM | 2.3 µM | 3 µM | 3 µM | > 10 µM | > 10 µM | 
6 | Cc1ccc(Nc2nc3ccc(C#N)cc3s2)nc1 |  | > 10 µM | 4 µM | > 10 µM | 5 µM | 9 µM | > 10 µM | 
7 | CC(C)NC(=N)c1ccc2nc(Nc3ncccn3)sc2c1 | 5 µM | 13 µM | 75 µM | 15 µM | 11 µM | 7 µM |  | 
8 | N#Cc1ccc2nc(Nc3ccc(Cl)cn3)sc2c1 |  | 10 µM | > 10 µM | ≥ 10 µM | 6 µM | > 10 µM | > 10 µM | 
9 | Cc1cccnc1Nc1nc2ccc(C(=N)NC(C)C)cc2s1 | 2 µM | 2 µM | 14 µM | 5 µM | 3 µM | 5 µM |  | 
10 | CC(C)NC(=N)c1ccc2nc(NC(=O)c3ccccc3Cl)sc2c1 | 59 µM | 16 µM | 61 µM | 45 µM | 45 µM | 23 µM |  | 
11 | N#Cc1ccc(Nc2nc3ccc(C#N)cc3s2)cc1 |  | > 10 µM | > 10 µM | > 10 µM | > 10 µM | > 10 µM | > 10 µM | 
12 | CC(C)NC(=N)c1ccc2nc(NC(=O)c3ccc(F)cc3)sc2c1 | 22 µM | 13 µM | > 100 µM | 35 µM | 32 µM | 13 µM |  | 
13 | Clc1ccc(Nc2nc3ccc(C4=NCCN4)cc3s2)nc1 | 1.5 µM | 1.4 µM | 1 µM | 1.3 µM | 1.6 µM | 1 µM |  | 
14 | Cc1ccnc(Nc2nc3ccc(C(=N)NC(C)C)cc3s2)c1 | 2 µM | 2 µM | 12.5 µM | 3 µM | 3 µM | 4 µM |  | 
15 | Cc1cccc(Nc2nc3ccc(C(=N)NC(C)C)cc3s2)n1.Cl.Cl | 3 µM | 3 µM | 19 µM | 9 µM | 3 µM | 4 µM |  | Activity [29]: 3.37%; viability at 5 µM [30]: 83.1%; Activity [23]: 3.75%; Activity [3]: Dose-dependent effect; Activity [5]: Dose-dependent effect; Activity [24]: 16.43%; viability at 10 µM [25]: 77.7%; Activity [31]: Active; Activity [26]: Active; Activity [18]: Active; Activity [19]: Active; Activity [32]: 40%; Activity [27]: Active; Activity [21]: Dose-dependent effect; Activity [33]: 12.24%
16 | Cc1ccc(Nc2nc3ccc(C4=NCCN4)cc3s2)nc1.Cl.Cl | 2 µM | 2 µM | 6 µM | 1 µM | 2 µM | 2 µM |  | Activity [23]: 2.3%; Activity [3]: Dose-dependent effect; Activity [5]: Dose-dependent effect; Activity [24]: 6.98%; viability at 10 µM [25]: 89%; Activity [18]: Active; Activity [19]: Active; Activity [21]: Dose-dependent effect
17 | CC(C)NC(=N)c1ccc(Nc2nc3ccc(C(=N)NC(C)C)cc3s2)cc1 | 16 µM | 6 µM | 92 µM | 18 µM | 30 µM | 18 µM |  | 
18 | Cc1cccc(Nc2nc3ccc(C#N)cc3s2)n1 |  | 8 µM | > 10 µM | 4 µM | 6 µM | 8 µM | > 10 µM | 
19 | c1cnc(Nc2nc3ccc(C4=NCCN4)cc3s2)nc1 | 1.6 µM | 1.7 µM | 1.7 µM | 1.7 µM | 1.8 µM | 1.4 µM |  | 
20 | CC(C)NC(=N)c1ccc(C(=O)Nc2nc3ccccc3s2)cc1 | 16 µM | 13 µM | 16 µM | 17 µM | 17 µM | 9 µM |  | 
21 | CC(C)NC(=N)c1ccc2nc(Nc3ccc(Cl)cn3)sc2c1 | 15 µM | 5 µM | 17 µM | 13 µM | 12 µM | 9 µM |  | 
22 | CC(C)NC(=N)c1ccc2nc(NC(=O)c3ccccc3)sc2c1 | 15 µM | 22 µM | > 100 µM | 30 µM | 38 µM | 16 µM |  | 
23 | N#Cc1ccc2nc(Nc3ncccn3)sc2c1 |  | 7 µM | ≥ 10 µM | 9 µM | 3 µM | 5 µM | 5 µM | 
